# Test results from ChEMBL document CHEMBL1135916, “Design, synthesis, and structure-activity relationship of pyridyl imidazolidinones: a novel class of potent and selective human enterovirus 71 inhibitors” (J Med Chem, 2002).
# System: not listed separately
# Assay: Selectivity index (RD/EV71) of the compound
# Format: functional
# Settings: not given
row,SMILES,Selectivity index
1,O=C1N(CCCCCOc2ccc(Br)cc2)CCN1c1ccncc1,> 50
2,COc1ccc(-c2ccc(OCCCCCN3CCN(c4ccncc4)C3=O)cc2)cc1,> 74
3,O=C1N(CCCCCOc2ccc(-c3ccc(Br)cc3)cc2)CCN1c1ccncc1,> 179

# System: not listed separately
# Assay: (§1) Cytotoxicity against human rhabdomyosarcoma (RD) cells
# Format: functional
# Settings: not given
# How it was run: (§2)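 Test compound at various concentrations added to D551 (human normal skin fibroblast), WI38 (human normal lung fibroblast) or RD cells; incubated 96 h at 37 °C; cells harvested and viable cells counted by trypan blue staining. Triplicate, at least twice.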
row,SMILES,CC50 [µM]
1,O=C1N(CCCCCOc2ccc(Br)cc2)CCN1c1ccncc1,> 25

# System: Enterovirus A71
# Assay: Inhibition concentration against EV-71
# Format: functional, organism-based
# Settings: Enterovirus A
row,IC50 [µM],SMILES
1,0.5,O=C1N(CCCCCOc2ccc(Br)cc2)CCN1c1ccncc1
2,0.34,COc1ccc(-c2ccc(OCCCCCN3CCN(c4ccncc4)C3=O)cc2)cc1
3,0.14,O=C1N(CCCCCOc2ccc(-c3ccc(Br)cc3)cc2)CCN1c1ccncc1

# System: not listed separately
# Assay: Selectivity index (W138/EV71) of the compound
# Format: functional
# Settings: not given
row,SMILES,Selectivity index
1,O=C1N(CCCCCOc2ccc(Br)cc2)CCN1c1ccncc1,130
2,COc1ccc(-c2ccc(OCCCCCN3CCN(c4ccncc4)C3=O)cc2)cc1,> 294
3,O=C1N(CCCCCOc2ccc(-c3ccc(Br)cc3)cc2)CCN1c1ccncc1,> 714

# System: not listed separately
# Assay: Selectivity index (D551/EV71) of the compound
# Format: functional
# Settings: not given
row,SMILES,Selectivity index
1,O=C1N(CCCCCOc2ccc(Br)cc2)CCN1c1ccncc1,100
2,COc1ccc(-c2ccc(OCCCCCN3CCN(c4ccncc4)C3=O)cc2)cc1,> 294
3,O=C1N(CCCCCOc2ccc(-c3ccc(Br)cc3)cc2)CCN1c1ccncc1,> 714

# System: not listed separately
# Assay: Cytotoxicity against human normal skin fibroblast (W138) cells
# Format: cell-based
# Settings: W138 normal skin fibroblast cells
# How it was run: as §2
row,SMILES,CC50 [µM]
1,O=C1N(CCCCCOc2ccc(Br)cc2)CCN1c1ccncc1,65
2,COc1ccc(-c2ccc(OCCCCCN3CCN(c4ccncc4)C3=O)cc2)cc1,> 100
3,O=C1N(CCCCCOc2ccc(-c3ccc(Br)cc3)cc2)CCN1c1ccncc1,> 100

# System: not listed separately
# Assay: as §1
# Format: functional
# Settings: Homo sapiens, RD
row,SMILES,CC50 [µM]
1,COc1ccc(-c2ccc(OCCCCCN3CCN(c4ccncc4)C3=O)cc2)cc1,> 25
2,O=C1N(CCCCCOc2ccc(-c3ccc(Br)cc3)cc2)CCN1c1ccncc1,> 25

# System: not listed separately
# Assay: Cytotoxicity against human normal skin fibroblast (D551) cells
# Format: cell-based
# Settings: D551 normal skin fibroblast cells
# How it was run: as §2
row,SMILES,CC50 [µM]
1,O=C1N(CCCCCOc2ccc(Br)cc2)CCN1c1ccncc1,50
2,COc1ccc(-c2ccc(OCCCCCN3CCN(c4ccncc4)C3=O)cc2)cc1,> 100
3,O=C1N(CCCCCOc2ccc(-c3ccc(Br)cc3)cc2)CCN1c1ccncc1,> 100
